The source of these data is ChEMBL document CHEMBL1122603, “2-Acetylpyridine thiosemicarbazones. 9. Derivatives of 2-acetylpyridine 1-oxide as potential antimalarial agents” (1984).

Assay [1] deals with Plasmodium falciparum. In words: In vitro antimalarial potency against chloroquine-sensitive, pyrimethamine-resistant Plasmodium falciparum CAMP. The class given is functional. Particulars: read-out: ID50 (the source's name). A digest of the protocol: (§1)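 Semiautomated culture assay on P. falciparum. Stocks were 1 mg/mL in 1:1 DMSO/EtOH, diluted in culture medium as seven 2-fold steps over a 64-fold range, with chloroquine and mefloquine as plate controls. Plates ran 24 h at 37 °C under 5% O2/5% CO2/90% N2, then [G-3H]hypoxanthine was added for 18 h more. Harvested incorporation was read by scintillation counting as the viability index.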

For assay [2], the system named is Plasmodium falciparum. In words: In vitro antimalarial potency against multidrug-resistant Plasmodium falciparum Vietnam Smith strain. Conditions: read-out: ID50 (the source's name). The format is functional. A digest of the protocol:
as §1

In assay [3] the test system is Plasmodium berghei. As to the kind of experiment: Increase in mean survival time in Plasmodium berghei inoculated mice (Mus musculus) following 40 mg/kg administration. The format is functional.
Assay [4] deals with Mus musculus. In words: In vivo antimalarial activity against Plasmodium berghei in the mice (Mus musculus) at 640 mg/kg dosage; C=cure. The format is functional, organism-based. Set-up: dose 640 mg/kg. A digest of the protocol:
(§2)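 Mortality-based mouse test against the drug-sensitive P. berghei strain KBG 173, run at the Leo Rane Laboratory. Groups of five mice per dose level were scored for cures and for toxic deaths.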

Assay [5] concerns Mus musculus. As to the kind of experiment: In vivo antimalarial activity against Plasmodium berghei in the mice (Mus musculus) at 80 mg/kg dosage. The class given is functional. Summed up: as §2
The test system of assay [6] is Plasmodium berghei. In words: Increase in mean survival time in Plasmodium berghei inoculated mice (Mus musculus) following 160 mg/kg administration. The class given is functional.
Assay [7] deals with Mus musculus. As to the kind of experiment: In vivo antimalarial activity against Plasmodium berghei in the mice (Mus musculus) at 320 mg/kg dosage; C=cure. The format is functional, organism-based. Set-up: dose 320 mg/kg. A digest of the protocol:
as §2

The subject of assay [8] is Mus musculus. In words: In vivo antimalarial activity against Plasmodium berghei in the mice (Mus musculus) at 640 mg/kg dosage. The class given is functional. A digest of the protocol: as §2
In assay [9] the test system is Mus musculus. In words: In vivo antimalarial activity against Plasmodium berghei in the mice (Mus musculus) at 640 mg/kg dosage; T= Toxicity. The format is functional, organism-based. Set-up: dose 640 mg/kg. Summed up: as §2
Assay [10] deals with Mus musculus. In words: In vivo antimalarial activity against Plasmodium berghei in the mice (Mus musculus) at 320 mg/kg dosage. The class given is functional. A digest of the protocol:
as §2

For assay [11], the system named is Mus musculus. In words: In vivo antimalarial activity against Plasmodium berghei in the mice (Mus musculus) at 320 mg/kg dosage; T= Toxicity. The class given is functional, organism-based. Set-up: dose 320 mg/kg. A digest of the protocol:
as §2

In assay [12] the test system is Mus musculus. In words: In vivo antimalarial activity against Plasmodium berghei in the mice (Mus musculus) at 80 mg/kg dosage; C=cure. Set-up: dose 80 mg/kg. The class given is functional, organism-based. A digest of the protocol:
as §2

The test system of assay [13] is Mus musculus. In words: In vivo antimalarial activity against Plasmodium berghei in the mice (Mus musculus) at 160 mg/kg dosage; C=cure. The class given is functional, organism-based. Set-up: dose 160 mg/kg. A digest of the protocol: as §2
The test system of assay [14] is Mus musculus. As to the kind of experiment: In vivo antimalarial activity against Plasmodium berghei in the mice (Mus musculus) at 20 mg/kg dosage. The format is functional. Summed up: as §2
Assay [15] has as its system Mus musculus. As to the kind of experiment: In vivo antimalarial activity against Plasmodium berghei in the mice (Mus musculus) at 160 mg/kg dosage. The format is functional. Summed up:
as §2

Assay [16] concerns Mus musculus. In words: In vivo antimalarial activity against Plasmodium berghei in the mice (Mus musculus) at 40 mg/kg dosage. The format is functional. A digest of the protocol:
as §2

≈ marks a conversion by molar mass, not a printed value.

For the compound `C/C(=N\N=C(/S)N1CC(C)OC(C)C1)c1cccc[n+]1[O-]` (stereo not drawn), the IC50 with Plasmodium falciparum [1] was found to be 0.041 µg/mL (≈ 0.133 µM); in the assay on Plasmodium falciparum [2], 0.046 µg/mL (≈ 0.149 µM). The “increase in mean survival time” value in the assay on Plasmodium berghei [3] was 4.9 days; in the assay with Mus musculus [5], 6.1 days; in the assay with Plasmodium berghei [6], 6.1 days. The “cures (mice cured)” value in the assay with Mus musculus [4] was “Cures”.

Regarding `C/C(=N\N=C(/S)N1CCCC1)c1cccc[n+]1[O-]`, the IC50 stood at 0.048 µg/mL (≈ 0.182 µM) with Plasmodium falciparum [1] and 0.044 µg/mL (≈ 0.166 µM) in the assay on Plasmodium falciparum [2]. The cure outcome in the assay with Mus musculus [7] was “Cures”. Moreover, the “increase in mean survival time” value in the assay with Plasmodium berghei [3] turned out to be 0.9 days; in the assay with Mus musculus [8], 5.9 days; with Mus musculus [5] it was 1.1 days; in the assay on Plasmodium berghei [6], 1.5 days.

Turning to `C/C(=N\N=C(/S)N1CCN(C=O)CC1)c1cccc[n+]1[O-]`, the “increase in mean survival time” value with Plasmodium berghei [3] was -0.3 days; in the assay on Mus musculus [9] it was “Toxic”; with Plasmodium berghei [6], 0.3 days.

With `C/C(=N\N=C(/S)N1CCCCCC1)c1cccc[n+]1[O-]`, the “increase in mean survival time” value in the assay on Mus musculus [10] was 4.9 days; in the assay on Plasmodium berghei [3] it was 0.9 days; with Mus musculus [8], 7.1 days; in the assay with Mus musculus [5], 0.7 days; in the assay on Plasmodium berghei [6], 3.1 days.

Consider “3-Aza-bicyclo[3.2.2]nonane-3-carbothioic acid [1-(1-oxy-pyridin-2-yl)-ethylidene]-hydrazide; compound with copper(I) chloride”, for which the increase in mean survival time was -0.3 days in the assay on Plasmodium berghei [3], 2.4 days with Mus musculus [8] and 1.4 days in the assay on Plasmodium berghei [6].

For `C/C(=N\N=C(/S)N1CCCCC1)c1cccc[n+]1[O-]`, the cure outcome in the assay with Mus musculus [7] is reported as “Cures”. In addition, the figures for the “increase in mean survival time” value with Plasmodium berghei [3], with Mus musculus [5] and in the assay with Plasmodium berghei [6] were 3.5 days, 1.3 days and 6.3 days, respectively. For the same compound, the “cures (mice cured)” value in the assay with Mus musculus [4] was “Cures”.

As for `CCOC(=O)N1CCN(/C(S)=N/N=C(\C)c2cccc[n+]2[O-])CC1`, the “increase in mean survival time” value was “Toxic” in the assay with Mus musculus [11]; 4.7 days in the assay with Plasmodium berghei [3]; “Toxic” in the assay with Mus musculus [9]; “Cures” in the assay with Mus musculus [12]; “Cures” in the assay on Mus musculus [13].

For `CC(N/N=C(\S)N1CC2CCC(CC2)C1)c1cccc[n+]1[O-]` (stereo not drawn), the “increase in mean survival time” value with Mus musculus [10] was 2.5 days; with Plasmodium berghei [3], -0.3 days; with Mus musculus [5], 0.7 days; in the assay on Plasmodium berghei [6], 0.9 days; in the assay with Mus musculus [14] it was -0.1 days. Moreover, the “cures (mice cured)” value in the assay on Mus musculus [4] was “Cures”.

Consider `CCOC(=O)N1CCN(/C(S)=N/NC(C)c2cccc[n+]2[O-])CC1` (stereo not drawn), for which the “increase in mean survival time” value in the assay on Mus musculus [10] was determined as 8 days; in the assay on Plasmodium berghei [3] (40 mg/kg) it was 1.2 days; in the assay with Mus musculus [8], 9 days; in the assay with Mus musculus [5] it was 6 days; with Plasmodium berghei [6], 6.6 days.

Turning to `CC(N/N=C(\S)N1CCN(c2ccccn2)CC1)c1cccc[n+]1[O-]` (stereo not drawn), the “increase in mean survival time” value amounted to 3.4 days in the assay on Mus musculus [8] and 0.2 days with Plasmodium berghei [6].

With `C/C(=N\N=C(/S)N1CCCC(C)C1)c1cccc[n+]1[O-]` (stereo not drawn), the IC50 is 0.039 µg/mL (≈ 0.133 µM) in the assay on Plasmodium falciparum [1] and 0.051 µg/mL (≈ 0.174 µM) with Plasmodium falciparum [2]. Moreover, the “increase in mean survival time” value with Mus musculus [10] is 1.4 days; with Plasmodium berghei [3] it was 1.5 days; with Mus musculus [5], 1.6 days; with Plasmodium berghei [6] it was 4.7 days. In addition, in the assay on Mus musculus [4], the “cures (mice cured)” value is reported as “Cures”.

For `C/C(=N\N=C(/S)N1CCC(C)CC1)c1cccc[n+]1[O-]`, the values for the IC50 with Plasmodium falciparum [1] and with Plasmodium falciparum [2] were 0.074 µg/mL (≈ 0.253 µM) and 0.073 µg/mL (≈ 0.25 µM), respectively. Moreover, the “increase in mean survival time” value with Mus musculus [10] stood at 4.2 days; in the assay with Plasmodium berghei [3] it was 0.6 days; in the assay on Mus musculus [5], 2.2 days; in the assay on Plasmodium berghei [6], 2.3 days. The “cures (mice cured)” value in the assay with Mus musculus [4] was “Cures”.

Take `CC(N/N=C(\S)N1CCCCCC1)c1cccc[n+]1[O-]` (stereo not drawn): the “increase in mean survival time” value in the assay with Mus musculus [10] was 1.6 days; with Plasmodium berghei [3], -0.2 days; in the assay with Mus musculus [8], 3.5 days; in the assay with Mus musculus [5], 0.4 days; in the assay on Plasmodium berghei [6], 0.8 days.

With `C/C(=N\N=C(/S)N1CC2CCC(CC2)C1)c1cccc[n+]1[O-]`, the IC50 was determined as 0.086 µg/mL (≈ 0.27 µM) in the assay with Plasmodium falciparum [1] and 0.083 µg/mL (≈ 0.261 µM) in the assay with Plasmodium falciparum [2]. Moreover, the “increase in mean survival time” value with Mus musculus [10] is 4.9 days; in the assay on Plasmodium berghei [3], -0.7 days; in the assay on Mus musculus [5], 0.1 days; with Plasmodium berghei [6] it was 1.1 days. The “cures (mice cured)” value in the assay with Mus musculus [4] is reported as “Cures”.

Take `C/C(=N\N=C(/S)N1CCSCC1)c1cccc[n+]1[O-]`: the IC50 in the assay with Plasmodium falciparum [1] is 0.044 µg/mL (≈ 0.148 µM). Moreover, the “increase in mean survival time” value stood at 0.1 days in the assay on Plasmodium berghei [3], 1.5 days with Mus musculus [8] and 0.9 days in the assay with Plasmodium berghei [6].

As to `CC(N/N=C(\S)N1CCCC1)c1cccc[n+]1[O-]` (stereo not drawn), the entries for the “increase in mean survival time” value in the assay on Plasmodium berghei [3], in the assay on Mus musculus [8] and in the assay with Plasmodium berghei [6] were 0.8 days, 1.6 days and 0 days, respectively.

Regarding `C/C(=N\N=C(/S)N1CCN(c2ccccc2)CC1)c1cccc[n+]1[O-]`, the IC50 in the assay with Plasmodium falciparum [1] was 0.062 µg/mL (≈ 0.174 µM). The “increase in mean survival time” value is 9.1 days in the assay with Mus musculus [10]; 0.1 days with Plasmodium berghei [3]; 8.3 days with Mus musculus [8]; 1.7 days with Mus musculus [5]; 3.5 days in the assay with Plasmodium berghei [6].

With `CC(N/N=C(\S)N1CCCCC1)c1cccc[n+]1[O-]` (stereo not drawn), the “increase in mean survival time” value amounted to 0.2 days in the assay with Plasmodium berghei [3], 1.8 days in the assay with Mus musculus [8] and 0.2 days with Plasmodium berghei [6].

On to `C/C(=N\N=C(/S)N(C)C)c1cccc[n+]1[O-]`, for which the “increase in mean survival time” value in the assay on Mus musculus [15] was 4.2 days; with Mus musculus [11], “Toxic”; in the assay on Mus musculus [16], 2.3 days; in the assay with Mus musculus [8] it was 6.9 days; in the assay with Mus musculus [5], 0.7 days. The IC50 came out at 0.054 µg/mL (≈ 0.227 µM) with Plasmodium falciparum [1] and 0.078 µg/mL (≈ 0.327 µM) in the assay with Plasmodium falciparum [2].

On to `C/C(=N\N=C(/S)N1CCCCC1C)c1cccc[n+]1[O-]` (stereo not drawn), for which the results for the IC50 in the assay with Plasmodium falciparum [1] and with Plasmodium falciparum [2] were 0.077 µg/mL (≈ 0.263 µM) and 0.08 µg/mL (≈ 0.274 µM), respectively. Also, in the assay with Mus musculus [7], the cure outcome is given as “Cures”. For the same compound, the “increase in mean survival time” value is 2.3 days in the assay on Plasmodium berghei [3], 3.3 days in the assay with Mus musculus [5] and “Cures” in the assay with Mus musculus [13]. In addition, in the assay with Mus musculus [4], the “cures (mice cured)” value is “Cures”.

Take `C/C(=N\N=C(/S)N1CCN(c2ccccn2)CC1)c1cccc[n+]1[O-]`: in the assay with Mus musculus [7], the cure outcome is recorded as “Cures”. Besides, the “increase in mean survival time” value in the assay on Plasmodium berghei [3] was determined as 0.5 days; in the assay with Mus musculus [5] it was 0.3 days; in the assay on Plasmodium berghei [6] it was 1.9 days. Also, in the assay on Mus musculus [4], the “cures (mice cured)” value is “Cures”.
